Bioassay records from PubChem BioAssay.
Compounds with a hit are over-represented: about 4.7% of the library has one in this group of screens.
SKN-1 block – C. elegans SKN-1 inhibition; 0.49% of 360,000 active; C. elegans VP596 Pgst-4::GFP/RFP ratio, acrylamide-induced, 24 h; inhibition, % at 21.8 µM;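 active = interference check ratio from 0.5 to 1.5 plus GFP to RFP signal ratio inhibition reaching or exceeding a fixed threshold, cut at about 30% in these data, passing the limit was not always enough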
MPTP block – blocks calcium-induced mitochondrial swelling; isolated mouse mitochondria, Ca2+ swelling absorbance, 30 min; inhibition, % at 10 µM; 1.4% of 360,000 active; AID 602449;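 active = inhibition of 50% or more, scaled per plate between neutral and stimulator controls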;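 also: 0% = DMSO wells given calcium and 100% = 1 mM EGTA wells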
ADAM17 inh – inhibitors of human ADAM17; P78536; recombinant ADAM17, EDANS/DABCYL FRET peptide cleavage; inhibition, % at 6.95 µM; 0.83% of 370,000 active;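 active = inhibition above the mean of compounds lying between control limits plus 3 SD, set per campaign, cut at about 8.5% in these data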;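 also: 0% = DMSO-only wells as the low control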
MT1-MMP act inh – inhibitors of human MT1-MMP activation. P50281. 0.061% of 360,000 active. GFP/RFP ratio change, % at 20 µM. AID 651647. HT1080 RFP-PRO-GFP cells, GFP/RFP ratio fluorescence, overnight; percent of plate control window, DMSO zero;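 active = GFP/RFP ratio change of at least 30% with cell ATP level not reduced by more than half and red fluorescence within 50% of control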
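Assay system: HT1080 cells carrying an RFP-PRO-GFP reporter | Dosing: Single dose of 20 µM compound, 1% DMSO final | Incubation: Cells overnight before dosing, compound overnight, 37 °C, 5% CO2 | Evaluation: GFP/RFP fluorescence ratio | Control set: DMSO and RFP-L50D-GFP cell wells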
ADAM10 inh – inhibitors of human ADAM10. inhibition, % at 7 µM. O14672. 0.62% of 370,000 active. recombinant ADAM10, EDANS/DABCYL FRET peptide cleavage, 3 h. AID 720582;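 active = inhibition above a per-campaign cutoff equal to the mean of compounds falling between control-based bounds plus 3 SD, cut at about 20% in these data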;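 also: 0% = DMSO wells while the 100% control is not disclosed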
Target sequence (O14672 214-748 limits assumed): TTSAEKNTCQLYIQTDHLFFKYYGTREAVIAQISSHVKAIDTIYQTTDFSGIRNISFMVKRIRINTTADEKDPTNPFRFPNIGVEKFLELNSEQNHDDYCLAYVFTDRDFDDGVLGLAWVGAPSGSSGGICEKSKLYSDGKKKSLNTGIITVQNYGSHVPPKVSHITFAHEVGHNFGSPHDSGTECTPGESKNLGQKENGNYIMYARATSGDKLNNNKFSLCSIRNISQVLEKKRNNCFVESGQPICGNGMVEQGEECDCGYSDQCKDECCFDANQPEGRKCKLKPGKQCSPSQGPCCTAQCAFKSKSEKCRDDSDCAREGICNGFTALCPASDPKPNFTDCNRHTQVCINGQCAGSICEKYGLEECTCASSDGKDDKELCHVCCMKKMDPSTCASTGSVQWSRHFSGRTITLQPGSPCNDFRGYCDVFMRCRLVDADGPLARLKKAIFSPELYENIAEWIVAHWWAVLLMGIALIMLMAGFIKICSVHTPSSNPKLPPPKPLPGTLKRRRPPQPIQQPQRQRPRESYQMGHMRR
NR3A LBD binder – NR3A (human) ligand-binding domain modulation | NR3A LBD differential scanning fluorimetry, Tm shift; 0% = protein alone, 100% = glycine-bound protein | Tm shift relative to glycine control, % at 25 µM | 2.5% of 340,000 active;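 active = melting temperature shift of at least 10% of the positive control shift, at one fixed dose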
Active calls of the source: *; . = no result given.

SMILES	SKN-1 block	MPTP block	ADAM17 inh	MT1-MMP act inh	ADAM10 inh	NR3A LBD binder
CCOC(=O)N1CCC(Nc2c(NCCCN(CC)CC)c(=O)c2=O)CC1	5	1	-1	2	-3	2
Cc1ccc(SCCC(=O)Nc2ccccc2Br)cc1	6	0	-1	-2	0	1
COc1ccc(-c2cn[nH]c2-c2ccc(O)cc2O)cc1OC	2	0	-2	-1	-7	-8
Cc1cc2ccccc2n1CCNC(=O)c1ccccc1	48*	0	-2	61	0	-2
CCCCOc1ccccc1NC(=O)c1scc2c1OCCO2	15	4	5	-9	10	-2
CC(=O)c1cccc(NC(=S)NC(=O)CC(C)C)c1	10	0	-1	-3	-4	0
O=C1NCCN(CC2CCN(CC3CCCC3)CC2)C1=O	-6	1	-5	-1	-10	1
COc1cc(C(=O)Nc2ccc(O)cc2)ccc1OC(C)=O	-14	0	-4	-1	-5	32*
CC(=O)OC(C)(C)/C=C/C(=O)[C@](C)(O)C1[C@H](O)C[C@@]2(C)C3CC=C4C(C=C(O[C@@H]5O[C@H](CO)[C@@H](O)[C@H](O)[C@H]5O)C(=O)C4(C)C)[C@]3(C)C(=O)C[C@]12C (stereo partly drawn)	-6	2	-2	3	-8	16*
CCC(=O)N1CCc2cc(S(=O)(=O)CCC(=O)N3CCN(c4ccccc4)CC3)ccc21	1	-1	-6	1	-4	-2
CCC(C(=O)NCCC1=CCCCC1)n1nc(C)c2c(C)n(-c3ccccc3)nc2c1=O (stereo not drawn)	9	2	4	1	-2	-2
CCOC(=O)C1CCN(C(=O)c2ccc(NS(=O)(=O)c3ccc4[nH]c(=O)[nH]c4c3)cc2)CC1	-1	0	-1	6	-20	3
Cc1cc(C)cc(C(=O)O/N=C(\N)c2ccc(Br)cc2)c1	-21	0	-5	8	-4	-18
Clc1nc(Nc2ccc(N3CCOCC3)cc2)c2ccccc2n1	18	-2	5	0	8	1
CCc1nnc(NC(=O)c2ccc(-c3ccc(Cl)cc3)o2)s1	10	3	-5	3	-5	15*
CCC(CC)c1nn2c(N)c(/C=C3\C(C)=Nc4ccccc43)c(=O)nc2s1	15	42	-4	2	-10	13*
COc1cccc(NC(=O)CN(C)C(=O)c2cn(-c3ccccc3)nc2-c2cccnc2)c1	-16	0	-9	-3	-9	0
CC(C)CCN1C(=O)c2ccccc2C1c1nnnn1Cc1ccccc1 (stereo not drawn)	4	-1	0	2	-6	.
CC(=O)Nc1nc2ccc(NC(=O)c3ccco3)cc2s1	13	1	-2	4	-6	-8
CCN(CC)CCCn1c2c(c(SCC(=O)Nc3cc(C)on3)nc1=O)CCC2	1	0	-3	-3	4	-3
O=C(COC(=O)CCC(=O)c1cccs1)Nc1ccc(S(=O)(=O)N2CCOCC2)cc1	23	-3	2	5	7	15*
COc1cccc(/C=C/C(=O)N2CCN(S(=O)(=O)c3ccccc3)CC2)c1	16	0	-13	1	-69	.
COc1ccc(NC(=O)C2CC(=O)N(CCc3ccc(Cl)cc3)C2)cc1 (stereo not drawn)	5	1	1	0	0	12*
COc1cccc(-c2c(C(=O)N/N=C/c3ccc(C)s3)nnn2-c2nonc2N)c1	19	-1	-5	-3	8	13*
CCOc1ccc(NC(=S)Nc2ccc(OCC)cc2)cc1	4	1	4	0	7	0
SMILES	SKN-1 block	MPTP block	ADAM17 inh	MT1-MMP act inh	ADAM10 inh	NR3A LBD binder
CC(=O)Nc1cccc(NC(=O)c2cccc(Cl)c2)c1	9	0	1	3	-4	.
CCOc1c(C#N)c(C#N)c2nc(C)cc(C)n12	-15	-1	-7	-15	-12	14*
Cc1nc(NCc2ccc3c(c2)OCO3)c2oc3ccccc3c2n1	13	18	-3	3	7	1
COc1ccc(CNC(=O)C2CCCN2S(=O)(=O)c2ccc(C)cc2)cc1 (stereo not drawn)	5	-2	6	-2	-12	-2
C=C1C(=O)C=C2CN(C(=O)c3ccccc3)[C@@](Cc3ccc(F)cc3)(C(=O)OC)[C@@H]12	-4	0	.	-17	.	12*
Cc1cc(C(C)(C)C)ccc1OCCN1CCCC1	-22	12	3	8	-6	-3
COc1ccc(Oc2nc(C(F)(F)F)nc3ccccc23)cc1	11	-1	5	4	14	23*
Brc1ccc(-c2nnc(-c3cccnc3)o2)cc1	48*	3	-2	1	7	-1
CCOC(=O)c1c(NC(=O)C2C3C=CC(CC3)C2C(=O)O)sc(C)c1CC (stereo not drawn)	13	5	4	-3	5	0
C=CCOc1c(Cl)cc(CNCCC)cc1Cl	6	-3	-3	4	0	-2
CNC(=S)N(Cc1cccs1)Cc1cc2cc(OC)c(OC)cc2[nH]c1=O	-1	-1	-100	4	-388	-1
CCc1cc(-c2[nH]ncc2-c2ccc3c(c2)OCO3)c(O)cc1O	9	5	2	-14	6	24*
O=C(c1ccc(S(=O)(=O)Nc2cccc(C(F)(F)F)c2)cc1)N1CCC1	-15	0	-1	2	-2	16*
COC(=O)c1ccc(N2C(=O)C3CC(C)=C(C)CC3C2=O)cc1 (stereo not drawn)	-6	-3	1	5	1	2
CCC1CCc2c(sc(NC(=O)C3c4ccccc4Oc4ccccc43)c2C(N)=O)C1 (stereo not drawn)	-5	18	1	4	-8	17*
Cc1cc(NC(=O)c2ccc3[nH]c(C)c(C)c3c2)ccn1	20	0	-1	12	5	12*
O=C(Cc1cccc(NC(=O)C2CCN(C(=O)C3CC3)CC2)c1)Nc1cccc(C(=O)N2CCCCC2)c1	-14	0	-4	2	-9	0
O=C(COC(=O)c1c2c(nc3ccccc13)/C(=C\c1cccs1)CCC2)Nc1ccccc1	19	8	-1	-3	-5	17*
Oc1ccc(/C=N/n2c3ccccc3c3ccccc32)cc1	13	-6	-3	2	1	16*
COc1cc(SC)ccc1C(=O)Nc1ccc2c(c1)OCCO2	4	0	-5	4	-7	14*
COc1ccc2oc(C(F)(F)C(F)F)cc(=O)c2c1	36*	4	-78	4	-242	-4
